The results in this text go back to ChEMBL document CHEMBL1127687, “Benzoxazolamines and benzothiazolamines: potent, enantioselective inhibitors of leukotriene biosynthesis with a novel mechanism of action” (J Med Chem, 1994).

Holding throughout (assay type): functional
For assay [1], the species on record is Homo sapiens. Briefly: Inhibitory activity of Ca-ionophore-A23187-induced Leukotriene B4 (LTB4) release in human polymorphonuclear leukocytes. The method, boiled down:
(§1)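 Human PMNs isolated from heparinized blood of healthy, medication-free donors (dextran sedimentation, Ficoll–Paque). DMSO stocks diluted into Ca/Mg-free Dulbecco's PBS. Cells (2.5 × 10^6/mL, PBS with Ca2+/Mg2+) preincubated with compound 15 min at 28 °C with shaking, then stimulated 10 min with A23187 (2.5 μM final). Stopped with EGTA (10 mM final), centrifuged, supernatant LTB4 measured by RIA.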

The species named for assay [2] is Homo sapiens. Briefly: Inhibitory activity of Ca-ionophore-A23187-induced Leukotriene B4 (LTB4) release in human polymorphonuclear leukocytes at the dose of 3 micro M concentration. The method, boiled down: as §1
Assay [3] is filed under the species Homo sapiens. Nature of the assay: Inhibitory activity of Ca-ionophore-A23187-induced Leukotriene B4 (LTB4) release in human polymorphonuclear leukocytes at the dose of 1 micro M concentration. A digest of the protocol:
as §1

What is called IC50 is the concentration that gives 50% inhibition. A low value points to greater potency in that assay. As usually defined, the Inhibition is the drop in the measured response relative to a control, in per cent.

Each structure is given as a SMILES string.

`c1ccc(C(CC2CCCCC2)Nc2nc3ccccc3o2)cc1` (stereo in doubt; 26a) came in with an IC50 in the assay listed under Homo sapiens [1] of 8 nM.
In the case of `O=S1(=O)CCN(CC(Nc2nc3cc(Cl)ccc3o2)c2ccccc2)CC1` (configuration not stated), the Inhibition in the assay filed under Homo sapiens [2] is 46%.
Take `CCOCC(Cc1ccc(F)cc1)Nc1nc2cc(C(C)C)ccc2o1` (configuration not stated): half-maximal inhibition in the assay listed under Homo sapiens [1] (Homo sapiens) (IC50) required 41 nM.
Still for that read-out and setting: the value for `CCOC(=O)c1ccc2oc(NC(CC3CCCCC3)c3ccccc3)nc2c1` (configuration not stated) was 45 nM.
On the same count and under the same terms, the result for `CC(C)c1ccc2oc(N[C@H](CN3CCCCC3)c3ccccc3)nc2c1` reads 1200 nM; that for `CCOC(=O)C(Cc1ccccc1)Nc1nc2cc(CC)ccc2s1` (configuration not stated), 12 nM; that for `COC(=O)[C@@H](CC1CCCCC1)Nc1nc2ccccc2o1`, 100 nM.
Still for that read-out and setting: the value for `CCOC(=O)C(Cc1ccc(Br)cc1)Nc1nc2ccccc2s1` (configuration not stated) was 150 nM; that for `Fc1ccc(C(CC2CCCCC2)Nc2nc3ccccc3o2)cc1` (configuration not stated) was 170 nM.
On to `CN1CCN(CC(Nc2nc3cc(Cl)ccc3o2)c2ccccc2)CC1` (configuration not stated), for which, in the assay listed under Homo sapiens [1], the Inhibition came to 21%.
For `O=C(O)C(Cc1ccccc1)Nc1nc2ccccc2s1` (configuration not stated), in the assay filed under Homo sapiens [2], the Inhibition was -19%.
In the case of `Fc1ccc(CC(Nc2nc3cc(F)c(F)cc3o2)c2ccccn2)cc1` (configuration not stated), the IC50 in the assay filed under Homo sapiens [1] (Homo sapiens) came out at 30 nM. In other words, the double-digit nanomolar range.
Same read-out and setting: the result for `CCOC(=O)C(Cc1ccccc1)Nc1nc2ccccc2s1` (configuration not stated) reads 360 nM; that for `COc1ccc2oc(NC(Cc3ccc(F)cc3)c3ccccn3)nc2c1` (configuration not stated), 11 nM.
The same measure, in the same setting: the value for `CC(C)c1ccc2oc(NC(Cc3ccc(Cl)cc3)c3ccccn3)nc2c1` (configuration not stated) was 29 nM.
On to `Fc1ccc(CC(Nc2nc3cc(Cl)ccc3o2)c2ccccn2)cc1` (stereo in doubt; 59a), for which the IC50 in the assay filed under Homo sapiens [1] was found to be 20 nM.
With `Cc1cccc(C(CC2CCCCC2)Nc2nc3ccccc3o2)c1` (configuration not stated), half-maximal inhibition in the assay filed under Homo sapiens [1] (Homo sapiens) (IC50) required 300 nM.
Take `O=C(O)c1ccc2oc(NC(CC3CCCCC3)c3ccccc3)nc2c1` (configuration not stated): the IC50 in the assay listed under Homo sapiens [1] (Homo sapiens) stood at 150 nM.
On the same count and under the same terms, the value for `c1ccc(CC(Nc2nc3ccccc3o2)c2ccccc2)cc1` (configuration not stated) was 51 nM.
As for `CCOC(=O)C(Cc1c[nH]cn1)Nc1nc2cc(C(C)C)ccc2o1` (configuration not stated), the Inhibition in the assay filed under Homo sapiens [3] is listed as 26%.
In the case of `Clc1ccc2oc(NC(Cc3ccccc3)c3ccccc3)nc2c1` (configuration not stated), half-maximal inhibition in the assay listed under Homo sapiens [1] (Homo sapiens) (IC50) was put at 23 nM.
In the case of `O=[N+]([O-])c1ccc2oc(NC(Cc3ccc(O)cc3)c3ccccn3)nc2c1` (configuration not stated), the Inhibition in the assay filed under Homo sapiens [2] is 27%.
In the case of `CCOC(=O)C(Cc1ccc(Cl)cc1)Nc1nc2ccc(C(C)C)cc2s1` (configuration not stated), the IC50 in the assay filed under Homo sapiens [1] (Homo sapiens) came out at 330 nM. In other words, the sub-micromolar range.
Regarding `c1ccc(CC(Nc2nc3ccccc3s2)c2ccccc2)cc1` (configuration not stated), in the assay listed under Homo sapiens [1] (Homo sapiens), the midpoint of inhibition, the IC50, lay at 170 nM.
With `CCOC(=O)[C@H](Cc1ccccc1)Nc1nc2ccccc2s1`, the IC50 in the assay filed under Homo sapiens [1] (Homo sapiens) is 230 nM.
`CCOC(=O)C(Cc1cncn1CC)Nc1nc2cc(C(C)C)ccc2o1` (configuration not stated): the Inhibition in the assay filed under Homo sapiens [3] came out at 59%.
`CCOC(=O)C(Cc1ccc(F)cc1)Nc1nc2ccccc2s1` (configuration not stated) returned an IC50 in the assay filed under Homo sapiens [1] (Homo sapiens) of 330 nM. That is a sub-micromolar value.
The same measure, in the same setting: the result for `CCOC(=O)C(CCc1ccccc1)Nc1nc2ccccc2s1` (configuration not stated) reads 520 nM.
On the same count and under the same terms, the value for `COc1ccc(C(CC2CCCCC2)Nc2nc3ccccc3o2)cc1` (configuration not stated) was 550 nM.
Take `CC(C)c1ccc2oc(N[C@@H](CN3CCCCC3)c3ccccc3)nc2c1`: the IC50 in the assay filed under Homo sapiens [1] (Homo sapiens) amounted to 100 nM.
The same measure, in the same setting: the value for `Cc1noc(C(Cc2ccc(F)cc2)Nc2nc3cc(C(C)C)ccc3o2)n1` (configuration not stated) was 440 nM.
With `c1ccc(C(CC2CCCCC2)Nc2nc3ccccc3o2)cc1` (stereo in doubt; 26b), 6 nM corresponded to half-maximal inhibition in the assay filed under Homo sapiens [1] (IC50).
Turning to `CC(C)c1ccc2oc(NC(Cc3ccc(F)cc3)c3ccccn3)nc2c1` (configuration not stated), the IC50 in the assay listed under Homo sapiens [1] (Homo sapiens) turned out to be 12 nM.
Same read-out and setting: the value for `CSCC(Cc1ccccc1)Nc1nc2cc(C(C)C)ccc2o1` (configuration not stated) was 13 nM.
Still for that read-out and setting: the value for `CCOC(=O)[C@@H](Cc1ccccc1)Nc1nc2ccccc2o1` was 1500 nM.
Same read-out and setting: the value for `CCOC(=O)[C@H](Cc1ccccc1)Nc1nc2ccccc2o1` was 150 nM; that for `CC(=O)Nc1ccc2oc(NC(CC3CCCCC3)c3ccccc3)nc2c1` (configuration not stated) was 78 nM; that for `COC(=O)[C@H](CC1CCCCC1)Nc1nc2ccccc2o1` was 5 nM.
The compound `CCOC(=O)C(Cc1ccc(Cl)cc1)Nc1nc2ccccc2s1` (configuration not stated) yielded an IC50 in the assay listed under Homo sapiens [1] (Homo sapiens) of 200 nM.
On the same count and under the same terms, the result for `CC(=O)C(Cc1ccccc1)Nc1nc2ccc(C(C)C)cc2o1` (configuration not stated) reads 350 nM.
Still for that read-out and setting: the value for `CCOC(=O)C(Cc1ccccc1)N(C)c1nc2ccccc2s1` (configuration not stated) was 1000 nM.
In the case of `OCc1ccc2oc(NC(CC3CCCCC3)c3ccccc3)nc2c1` (configuration not stated), the Inhibition in the assay listed under Homo sapiens [2] (in the assay text read “0.3 micro M” for “3 micro M”) amounted to 41%.
Take `c1ccc(C(CC2CCCCC2)Nc2nc3ccccc3o2)cc1` (stereo in doubt; 26c): the IC50 in the assay filed under Homo sapiens [1] is 340 nM.
Take `Cc1ccc2oc(N[C@@H](CC3CCCCC3)c3ccccn3)nc2c1` [ONTAZOLAST]: the IC50 in the assay listed under Homo sapiens [1] (Homo sapiens) amounted to 1 nM.
Same read-out and setting: the result for `N#Cc1ccc2oc(NC(CC3CCCCC3)c3ccccc3)nc2c1` (configuration not stated) reads 15 nM; that for `O=[N+]([O-])c1ccc2oc(NC(Cc3ccc(F)cc3)c3ccccn3)nc2c1` (configuration not stated), 16 nM; that for `CCCOCC(Cc1ccc(F)cc1)Nc1nc2cc(C(C)C)ccc2o1` (configuration not stated), 170 nM.
In the case of `Cc1ccc2oc(NC(CC3CCCCC3)c3ccncc3)nc2c1` (configuration not stated), the IC50 in the assay listed under Homo sapiens [1] (Homo sapiens) amounted to 190 nM.
Still for that read-out and setting: the result for `Fc1ccc(CC(Nc2nc3cc(F)ccc3o2)c2ccccn2)cc1` (configuration not stated) reads 21 nM.
The same measure, in the same setting: the result for `COc1ccc(CC(Nc2nc3cc([N+](=O)[O-])ccc3o2)c2ccccn2)cc1` (configuration not stated) reads 14 nM; that for `Cc1ccc2oc(NC(CC3CCCCC3)c3ccccn3)nc2c1` (configuration not stated), 4 nM.
Still for that read-out and setting: the value for `CNC(=O)C(CC1CCCCC1)Nc1nc2cc(C)ccc2o1` (configuration not stated) was 72 nM.
`CCOC(=O)C(Cc1ccc(Cl)cc1)Nc1nc2ccc(OC)cc2s1` (configuration not stated) came in with an IC50 in the assay filed under Homo sapiens [1] (Homo sapiens) of 230 nM.
Consider `CCOC(=O)C(Cc1ccccc1)Nc1nc2ccc(CC)cc2s1` (configuration not stated), for which 240 nM corresponded to half-maximal inhibition in the assay listed under Homo sapiens [1] (Homo sapiens) (IC50).
Still for that read-out and setting: the result for `Clc1ccccc1C(CC1CCCCC1)Nc1nc2ccccc2o1` (configuration not stated) reads 80 nM.
`Cc1ccc2oc(N[C@H](CC3CCCCC3)c3ccccn3)nc2c1` returned an IC50 in the assay filed under Homo sapiens [1] (Homo sapiens) of 40 nM.
Still for that read-out and setting: the result for `CCOC(=O)c1ccc2oc(NC(Cc3ccc(F)cc3)c3ccccn3)nc2c1` (configuration not stated) reads 27 nM; that for `COc1ccc2oc(NC(Cc3ccccc3)c3ccccc3)nc2c1` (configuration not stated), 9 nM.
Same read-out and setting: the result for `Fc1ccc(CC(Nc2nc3cc(C(F)(F)F)ccc3o2)c2ccccn2)cc1` (configuration not stated) reads 8 nM; that for `COCC(Cc1ccc(F)cc1)Nc1nc2cc(C(C)C)ccc2o1` (configuration not stated), 17 nM.
In the case of `NC(=O)c1ccc2oc(NC(CC3CCCCC3)c3ccccc3)nc2c1` (configuration not stated), the Inhibition in the assay listed under Homo sapiens [2] amounted to 35%.
`CCOC(=O)C(Cc1csc(C)n1)Nc1nc2cc(C(C)C)ccc2o1` (configuration not stated): the IC50 in the assay listed under Homo sapiens [1] (Homo sapiens) is 16 nM.
Same read-out and setting: the result for `CC(C)c1ccc2oc(NC(CC3CCCCC3)c3ccccc3)nc2c1` (configuration not stated) reads 6 nM; that for `CC(C)c1ccc2oc(NC(CN3CCOCC3)c3ccccc3)nc2c1` (configuration not stated), 52 nM.
Regarding `CCOC(=O)C(Nc1nc2ccccc2s1)c1ccccc1` (configuration not stated), the Inhibition in the assay listed under Homo sapiens [2] came out at 61%.
On to `CCCCc1ccc2nc(NC(Cc3ccc(Cl)cc3)C(=O)OCC)sc2c1` (configuration not stated), for which the IC50 in the assay listed under Homo sapiens [1] (Homo sapiens) stood at 180 nM.
Still for that read-out and setting: the result for `CCOC(=O)C(Cc1ccccc1)Nc1nc2ccc(C(C)C)cc2o1` (configuration not stated) reads 220 nM.
As to `CCOC(=O)C(Cc1ccccc1)Cc1nc2ccccc2s1` (configuration not stated), the Inhibition in the assay listed under Homo sapiens [2] was determined as 56%.
As to `Clc1ccc2oc(NC(CN3CCSCC3)c3ccccc3)nc2c1` (configuration not stated), the IC50 in the assay filed under Homo sapiens [1] (Homo sapiens) came out at 48 nM.
The same measure, in the same setting: the value for `Cc1nc(CC(Nc2nc3cc(C(C)C)ccc3o2)c2ccccn2)cs1` (configuration not stated) was 29 nM.
In turn, `CN(C)C(=O)c1ccc2oc(NC(CC3CCCCC3)c3ccccc3)nc2c1` (configuration not stated) registered an IC50 in the assay listed under Homo sapiens [1] (Homo sapiens) of 170 nM.
In the case of `CC(C)c1ccc2oc(NC(Cc3cccc(Cl)c3)c3ccccn3)nc2c1` (configuration not stated), in the assay filed under Homo sapiens [1] (Homo sapiens), the IC50 amounted to 5 nM.
The same measure, in the same setting: the result for `CCOC(=O)C(Cc1ccccc1)Nc1nc2cc(C(C)C)ccc2o1` (configuration not stated) reads 0.5 nM.
As to `Fc1ccc(CC(Nc2nc3cc(Cl)ccc3o2)c2ccccn2)cc1` (stereo in doubt; 59c), the IC50 in the assay filed under Homo sapiens [1] worked out at 320 nM.
With `CN(C)S(=O)(=O)c1ccc2oc(NC(Cc3ccc(F)cc3)c3ccccn3)nc2c1` (configuration not stated), the midpoint of inhibition in the assay listed under Homo sapiens [1] (Homo sapiens), the IC50, lay at 50 nM.
`Cc1ccc2oc(NC(CC3CCCCC3)c3cccnc3)nc2c1` (configuration not stated) gave an IC50 in the assay filed under Homo sapiens [1] (Homo sapiens) of 20 nM.
On the same count and under the same terms, the result for `CS(=O)(=O)Nc1ccc2oc(NC(CC3CCCCC3)c3ccccc3)nc2c1` (configuration not stated) reads 160 nM.
